Screening results deposited in PubChem BioAssay by Broad Institute.
PDI inh: inhibitors of human PDI, primary screen, biochemical, turbidity, single point, plate reader; PDI insulin aggregation turbidity, A650, 90 min; actives 0.052% (n = 350,000); inhibition, % at 10 µM;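 active means mean inhibition across replicates of 30% or more, whatever share of single replicates reach that level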
ERp5 block: inhibitors of ERp5-driven insulin aggregation, primary screen, biochemical, turbidity, absorbance 650 nm, single point | inhibition, % at 9.99 µM | actives 0.05% (n = 350,000) | Protein disulfide-isomerase A6 (Homo sapiens), Q15084 | 90 min;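 active means mean replicate inhibition above about 25%, with every replicate also reaching it, limit read from the data, passing the limit was not always enough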
Target sequence (Q15084 whole entry, looked up): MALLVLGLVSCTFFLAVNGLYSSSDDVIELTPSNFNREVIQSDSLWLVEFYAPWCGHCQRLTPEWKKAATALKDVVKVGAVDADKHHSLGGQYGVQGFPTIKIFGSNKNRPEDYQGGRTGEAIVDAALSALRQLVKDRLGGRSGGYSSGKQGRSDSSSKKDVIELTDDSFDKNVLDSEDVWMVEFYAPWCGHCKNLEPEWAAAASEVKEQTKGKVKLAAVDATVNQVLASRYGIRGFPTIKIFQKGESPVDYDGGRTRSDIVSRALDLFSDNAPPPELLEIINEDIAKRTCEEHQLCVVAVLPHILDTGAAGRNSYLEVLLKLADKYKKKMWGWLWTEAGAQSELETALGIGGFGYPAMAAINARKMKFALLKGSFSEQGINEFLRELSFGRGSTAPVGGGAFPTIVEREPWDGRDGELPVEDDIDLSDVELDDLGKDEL
S100A4 MyoIIA: inhibitors of S100A4-myosin IIA peptide binding, primary screen, biochemical, fluorescence polarization, TAMRA-MyoIIA peptide | AID 652163, 2013 | inhibition, % at 10.7 µM | actives 0.14% (n = 360,000) | Protein S100-A4 (Homo sapiens), P26447;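 active means mean inhibition of at least 70% across replicates, with every replicate also reaching that level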
Target sequence (P26447 whole entry, looked up): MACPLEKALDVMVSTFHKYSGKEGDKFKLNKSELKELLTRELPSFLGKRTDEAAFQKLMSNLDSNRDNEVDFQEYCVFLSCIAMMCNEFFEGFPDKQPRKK
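Test system – S100A4 monomer (human) · Compound – single-point compound testing · Schedule – 5 min incubation before reading · Probe or stimulus – TAMRA-labelled myosin IIA heavy-chain peptide probe, 5 nM · Benchmarks – neutral control DMSO, positive control TFP · Medium – Calcium-containing HEPES buffer, pH 7.2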
SIRT5 inh: SIRT5 desuccinylase inhibitors, primary screen, biochemical, fluorescence imaging, single point, set 5 | Purified SirT5, succinyl-peptide AMC, trypsin-coupled fluorescence | inhibition, % at 15 µM | actives 1.1% (n = 330,000) | AID 652115, 2013; in the data active means inhibition above about 15%
INS-1E GSIS act: GLuc luminescence reporter in INS-1E cells, primary screen for activators of glucose-dependent secretion of insulin. activation, % at 16.6 µM. INS-1E GLuc reporter insulin secretion, 2-3 h. actives 0.61% (n = 370,000);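 active means lowest replicate activation of at least 40%, so every replicate reaches that level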;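 further: 0% = median of neutral control wells and 100% = median of IBMX positive control wells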
Numbers without * were called inactive. Compounds with a hit are over-represented: about 1.5% of the library has one in this group of screens.

`C[C@H](CO)N1C[C@H](C)[C@@H](CN(C)Cc2ccc(C(=O)O)cc2)Oc2ccc(NS(=O)(=O)c3cccs3)cc2CC1=O` gave ERp5 block 42.6*, S100A4 MyoIIA -6.7, SIRT5 inh 1.2 and INS-1E GSIS act 14.1.
CS(=O)(=O)N1[C@H](C#N)[C@H](c2ccc(-c3ccccc3F)cc2)[C@@H]1CO was read as ERp5 block 5.8, S100A4 MyoIIA -8.3, SIRT5 inh 4.1 and INS-1E GSIS act -9.0.
C[C@@H](NC(=O)C[C@H]1CC[C@H](NC(=O)Nc2ccc3c(c2)OCO3)[C@H](CO)O1)c1ccccc1 was read as ERp5 block -4.9, S100A4 MyoIIA 14.9, SIRT5 inh 0.7 and INS-1E GSIS act 10.6.
O=C(Nc1cccc(Cl)c1)N[C@H]1CC[C@H](CCNC(=O)C2CCCC2)O[C@H]1CO was read as ERp5 block -0.8, S100A4 MyoIIA 131.9*, SIRT5 inh 6.4 and INS-1E GSIS act -12.2.
`Cc1onc(C(=O)N2CCN(C(c3ccccc3)c3ccccc3)CC2)c1[N+](=O)[O-]` gave ERp5 block 1.8, S100A4 MyoIIA -5.2, SIRT5 inh -2.0 and INS-1E GSIS act 3.6.
Screening COc1ccccc1S(=O)(=O)N1CCN(S(=O)(=O)c2ccccc2C#N)CC1 returned PDI inh -2.7, ERp5 block -1.2, S100A4 MyoIIA -1.4, SIRT5 inh 91.4* and INS-1E GSIS act 2.2.
Screening Cc1ccc(S(=O)(=O)N(C)C[C@H]2Oc3cc(C#Cc4ccncc4)ccc3S(=O)(=O)N([C@@H](C)CO)C[C@H]2C)cc1 returned ERp5 block 14.9, S100A4 MyoIIA -27.6 and SIRT5 inh 17.6*.
Screening CCCc1nc2n[nH]c(N)c2c2c1COC(C)(C)C2 returned PDI inh 7.5 and INS-1E GSIS act 49.0*.
`CC(C)Cn1c(N)c(C(=O)COC(=O)c2ccc(O)cc2)c(=O)n(C)c1=O` gave PDI inh 54.6*, ERp5 block 0.2, S100A4 MyoIIA -6.1, SIRT5 inh 0.2 and INS-1E GSIS act -8.6.
For C[C@@H]1CCCCO[C@H](CN(C)Cc2ccc(C(F)(F)F)cc2)[C@@H](C)CN([C@H](C)CO)C(=O)c2cc(NS(=O)(=O)c3ccc(Cl)cc3)ccc2O1 the results were ERp5 block -4.0, S100A4 MyoIIA -26.6, SIRT5 inh -0.7 and INS-1E GSIS act -2.4.
For C[C@@H]1O[C@@H](Oc2c(-c3ccc(O)c(O)c3)oc3cc(O)cc(O)c3c2=O)[C@H](O)[C@H](O)[C@H]1O the results were PDI inh 73.0*, ERp5 block 1.8, S100A4 MyoIIA -6.8, SIRT5 inh 2.3 and INS-1E GSIS act -2.0.
`C[C@H](CO)N1C[C@H](C)[C@@H](CN(C)C(=O)Cc2ccccn2)Oc2ncc(C#C[C@@H](C)O)cc2C1=O` gave ERp5 block 2.1, S100A4 MyoIIA 21.2, SIRT5 inh 8.1 and INS-1E GSIS act 4.8.
COc1ccc(CN(C)C[C@H]2Oc3ccc(NS(=O)(=O)c4ccc(Cl)cc4)cc3CC(=O)N([C@@H](C)CO)C[C@@H]2C)cc1 was read as ERp5 block 2.6, S100A4 MyoIIA -12.6, SIRT5 inh 26.7* and INS-1E GSIS act -21.2.
For O=C(NCCCN=C1NS(=O)(=O)c2ccccc21)c1ccco1 the results were PDI inh -4.0, ERp5 block -4.5, S100A4 MyoIIA 35.3, SIRT5 inh 0.1 and INS-1E GSIS act 17.7.
For O=C([C@H]1N[C@H]2c3ccc(C4=CCCCC4)c(=O)n3C[C@H]2[C@@H]1CO)N1CCc2ccccc2C1 the results were INS-1E GSIS act 1.1.
Screening OCCC1CN(Cc2ccc3c(c2)CCO3)CCN1Cc1ccc(F)cc1 (stereo not drawn) returned PDI inh 28.4, ERp5 block -4.0, S100A4 MyoIIA 73.6*, SIRT5 inh -2.3 and INS-1E GSIS act -4.3.
CS(=O)(=O)Nc1ccc2c(c1)[C@H]1C[C@@H](CC(=O)NCc3ccc(Oc4ccccc4)cc3)O[C@@H](CO)[C@H]1O2 was read as ERp5 block -2.6, S100A4 MyoIIA -6.0, SIRT5 inh -1.9 and INS-1E GSIS act 21.5.
For COc1ccc(-c2cnc(N)nc2-c2ccc(OC)cc2)cc1 the results were PDI inh -4.0, ERp5 block 3.0, S100A4 MyoIIA -15.9, SIRT5 inh -2.6 and INS-1E GSIS act 52.0*.
For O=C(Nc1ccccc1F)N[C@@H]1CC[C@@H](CCNC(=O)C2CCC2)O[C@H]1CO the results were ERp5 block -0.9, S100A4 MyoIIA 2.2, SIRT5 inh -1.7 and INS-1E GSIS act 18.2.
Screening O=c1cc(-c2ccccc2)nc(SCc2ccccc2)[nH]1 returned PDI inh 0.0 and INS-1E GSIS act 78.9*.
O=C(NC1CCCC1)N1CCCCN2[C@H](CO)[C@H](c3ccc(-c4ccccc4)cc3)[C@H]2C1 was read as ERp5 block -4.2, S100A4 MyoIIA -9.0, SIRT5 inh -2.3 and INS-1E GSIS act -24.7.
O=C(NCC[C@@H]1CC[C@@H](NS(=O)(=O)c2ccc(F)cc2)[C@H](CO)O1)Nc1ccc(F)cc1 was read as ERp5 block 0.0, S100A4 MyoIIA -6.2, SIRT5 inh 1.7 and INS-1E GSIS act -9.4.
For CCOc1ccccc1NC(=O)Cn1nc(-c2ccco2)ccc1=O the results were PDI inh 3.9, ERp5 block 4.1, S100A4 MyoIIA -3.9, SIRT5 inh 0.0 and INS-1E GSIS act 9.7.
Screening CCOC(=O)c1cc2ccc(OC(=O)c3ccco3)cc2oc1=O returned PDI inh -7.7 and INS-1E GSIS act -11.6.
Screening COc1ccc2c3c([nH]c2c1)[C@@H](CO)N(C(=O)C1CCCC1)CC31CN(S(C)(=O)=O)C1 returned ERp5 block -2.4, S100A4 MyoIIA -1.1, SIRT5 inh 8.5 and INS-1E GSIS act -11.7.
CC[C@]12c3[nH]c4cc(-c5ccco5)ccc4c3CCN1C(=O)[C@@H](CC(=O)NCc1ccc(OC)c(OC)c1)C[C@@H]2C(=O)N1CCN(C(=O)c2ccco2)CC1 was read as PDI inh 37.5*, ERp5 block 0.4, S100A4 MyoIIA -1.3, SIRT5 inh -0.7 and INS-1E GSIS act -3.5.
Screening C[C@@H]1CN([C@H](C)CO)S(=O)(=O)c2ccc(-c3cncnc3)cc2O[C@@H]1CN(C)C returned ERp5 block 7.3, S100A4 MyoIIA 10.4, SIRT5 inh -4.0 and INS-1E GSIS act 16.7.
Screening COc1ccc(S(=O)(=O)N(C)C[C@@H]2OCCCC[C@@H](C)Oc3ccc(NC(=O)Nc4ccc5c(c4)OCO5)cc3C(=O)N([C@@H](C)CO)C[C@H]2C)cc1 returned ERp5 block -2.1, S100A4 MyoIIA -18.5, SIRT5 inh 3.4 and INS-1E GSIS act -42.7.
O=C(NCc1cccnc1)c1cccc(S(=O)(=O)NCc2ccccc2)c1 was read as PDI inh -10.1, ERp5 block 2.9, S100A4 MyoIIA 1.9, SIRT5 inh -7.5 and INS-1E GSIS act 46.0*.
`CN(C)CC(=O)N1[C@H](CO)[C@@H](c2ccccc2)C12CN(C(=O)C1CCCC1)C2` gave ERp5 block 0.4, S100A4 MyoIIA 13.7, SIRT5 inh 18.9* and INS-1E GSIS act 5.8.
`CCOc1ccc(N2C(=O)CC(S/C(N)=N/N=C/c3cccs3)C2=O)cc1` (stereo not drawn) gave PDI inh -9.7 and INS-1E GSIS act 53.9*.
For O=C(C[C@@H]1CC[C@@H](NC(=O)C2CCC2)[C@@H](CO)O1)NCc1ccccc1Cl the results were ERp5 block 2.4, S100A4 MyoIIA -6.0, SIRT5 inh -5.1 and INS-1E GSIS act -1.9.
